Source: PubChem BioAssay AID1385 (PCMD, 2008)
Hit rate of the full screen: of about 200,000 compounds, about 170 (0.085%) were called active. Many of the other results were omitted from the sample, so actives are more common in it than they were. Values without a mark were called inactive.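 How the source made its calls: active means inhibition above 40% at the single screening dose; inactive means the rest.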

The molecules below were run against DNA repair protein RAD51 homolog 1 (Homo sapiens) (UniProt Q06609) (assay: blockers of RAD51-mediated homologous recombination – biochemical, fluorescence, primary screen (AID 1385;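 further: 0% = DMSO control wells and 100% = blanks with heterologous ssDNA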)). Conditions: hRad51 DNA strand exchange, fluorescence dequenching; at 10 µM; stronger effect = higher value.
DNA repair protein RAD51 homolog 1 (Homo sapiens), sequence (Q06609 whole entry, looked up): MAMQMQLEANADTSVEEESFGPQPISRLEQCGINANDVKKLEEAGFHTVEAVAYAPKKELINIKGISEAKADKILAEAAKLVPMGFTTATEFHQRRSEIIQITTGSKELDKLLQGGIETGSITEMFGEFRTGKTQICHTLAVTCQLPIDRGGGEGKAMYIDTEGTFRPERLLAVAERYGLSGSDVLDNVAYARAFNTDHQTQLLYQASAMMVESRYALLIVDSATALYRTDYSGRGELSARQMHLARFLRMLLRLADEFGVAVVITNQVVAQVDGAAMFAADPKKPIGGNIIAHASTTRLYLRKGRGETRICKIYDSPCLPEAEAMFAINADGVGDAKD
Method in brief: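 Test system – preformed human Rad51 ssDNA filaments · Reagent – Donor/quencher-labelled 47-bp dsDNA substrate · Incubation – 37 °C 15-min filament assembly, 30-min compound preincubation, 15-min exchange · Signal – FRET fluorescence dequenching, excitation 485 nm, emission 520 nm · Read-out – percent inhibition from fluorescence, normalised to plate control and blank means · Benchmarks – plate control and blank wells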

Row | SMILES | inhibition
1 | CCOc1cc2c(Cl)ncnc2c(OCC)c1OCC | -5.3%
2 | CCCOc1ccc(Cl)cc1Nc1nc(NCCO)nc(N2CCCC2)n1 | 6.75%
3 | COc1cc(N2C(=O)CC3(CCCC3)CC2=O)cc(OC)c1OC | -3.47%
4 | COc1ccc(OC)c(NC(=O)N[C@H](Cc2ccccc2)C(=O)NN)c1 | 19%
5 | COC(=O)c1sccc1NC(=O)CC1C(=O)NCCN1C(=O)Nc1ccc(F)cc1F (configuration not stated) | 1.89%
6 | Cc1cc(=O)oc2c(C(=O)c3ccccc3)c(OCC(N)=O)ccc12 | -5.93%
7 | COC(=O)c1cc(C(=O)OCC(=O)Nc2cc(C)on2)cc([N+](=O)[O-])c1 | -19.8%
8 | CN1CCc2nc(SC(C(=O)O)c3ccccc3)c(C#N)c(-c3cccs3)c2C1 (configuration not stated) | -22.2%
9 | Nc1c(N(CCO)C(=O)C2CCCCC2)c(=O)[nH]c(=O)n1Cc1ccccc1 | -7.08%
10 | Cc1cc(C)cc(NC(=O)NC2CCN(CC(=O)Nc3cccc(Cl)c3C)CC2)c1 | -8.77%
11 | CC1(C)CC(=O)C=C(Nc2ccccc2)C1 | 8.69%
12 | Cc1ccc(Nc2c3c(nc4ccccc24)CCC3)cc1 | 16.7%
13 | CN(C)CCCN(Cc1cc2cc3c(cc2[nH]c1=O)OCCO3)C(=O)NC1CCCCC1 | 0.9%
14 | CCC(CC)c1nnc(NS(=O)(=O)Cc2ccccc2)s1 | 84.4% (active)
15 | Cc1cc(=O)oc2cc(OCC(=O)Nc3nnc(C4CC4)s3)ccc12 | 27.8%
16 | CC(=O)NCc1ccc(S(=O)(=O)NC2CCN(Cc3ccccc3)CC2)cc1 | -43.1%
17 | COc1ccc(CN(Cc2ccc(OC)cc2)C(=O)c2cccs2)cc1 | 2.36%
18 | Cc1ccc(-c2csc(-c3cc(C)on3)n2)cc1 | 9.91%
19 | O=C(CCNc1n[nH]c(=O)[nH]c1=O)N/N=C\c1ccc(Br)cc1 | -0.51%
20 | COc1ccc(NS(=O)(=O)c2ccc(N3CCOCC3)c(NC(=O)c3ccccc3Br)c2)cc1 | 17%
21 | COc1ccccc1-c1c(C#N)c(N)nc2c1CCC2 | -0.29%
22 | O=C(CCl)Nc1cccc(CP(=O)(c2ccccc2)c2ccccc2)c1 | 3.48%
23 | C=CCN1CC(C)/C(=N\O)CC1C (configuration not stated) | -1.92%
24 | C=CCSc1nnc(NC(=O)c2ccc(NC(C)=O)cc2)s1 | 4.61%
25 | COc1ccc(NC(=O)C2=C(C)NC(=O)NC2c2ccccc2[N+](=O)[O-])cc1 (configuration not stated) | 0.69%
26 | O=C(CCc1ccccc1)NNc1ccc(F)cc1 | 4.26%
27 | O=C(c1ccc(F)cc1)n1c(=S)nc2ccccn21 | 15.3%
